Assay outcomes (PubChem)
In the library only some 1.6% were active in any assay of this set; here they are far more common.
PG9 binder = small molecules binding HIV-1 gp120 antibody PG9; TR-FRET gp120-PG9 antibody binding; inhibition, % at 6.7 µM; 360,000 compounds, 0.43% hits; in the data active = inhibition above about 8.5%
VLA-4 inh = inhibition in a human VLA-4 binding assay; P13612; VLA-4 expressing cells, ligand binding flow cytometry; inhibition, % (about 7 µM as worked out from the volumes in the protocol); 330,000 compounds, 0.2% hits; in the data active = inhibition above about 50%
NR2E3 ag-1 = agonists of human NR2E3 nuclear receptor. Q9Y5X4. 360,000 compounds, 0.35% hits. AID 602229. CHO-S Gal4-NCOR/VP16-NR2E3 two-hybrid, luciferase. inhibition of corepressor binding, % at 3.98 µM;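 active = inhibition above the mean of all tested compounds plus 3 SD, cut at about 70% in these data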;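 note: 0% = DMSO with NR2E3 transfected cells and 100% = cells lacking NR2E3 construct; higher means lower luciferase signal from less NR2E3 corepressor binding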
Target sequence (Q9Y5X4 whole entry, looked up, the tested form may be a part): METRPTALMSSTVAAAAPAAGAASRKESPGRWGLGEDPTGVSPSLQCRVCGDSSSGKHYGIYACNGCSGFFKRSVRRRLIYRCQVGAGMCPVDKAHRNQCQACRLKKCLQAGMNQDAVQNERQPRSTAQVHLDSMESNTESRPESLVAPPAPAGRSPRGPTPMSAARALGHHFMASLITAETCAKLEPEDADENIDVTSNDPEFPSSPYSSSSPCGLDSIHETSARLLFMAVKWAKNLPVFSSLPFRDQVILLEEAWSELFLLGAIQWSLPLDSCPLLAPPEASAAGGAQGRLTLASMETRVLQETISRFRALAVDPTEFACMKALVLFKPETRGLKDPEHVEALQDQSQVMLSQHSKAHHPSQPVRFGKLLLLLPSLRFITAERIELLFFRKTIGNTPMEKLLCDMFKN
NR1D1 modulator = Rev-erb alpha (human) modulation; 370,000 compounds, 0.79% hits; Rev-erbα–FITC-DNA binding, fluorescence polarization, 90 min; activity, % at 10 µM; P20393; AID 1259318;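 active = activity above about 14%, limit read from the data; passing the limit was not always enough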;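 note: 0% = DMSO wells with 35 nM protein and 100% = DMSO wells with 750 nM protein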
NR2E3 ag-2 = agonists of human nuclear receptor NR2E3 | Q9Y5X4 | GST-NR2E3/biotin-RetCOR TR-FRET, 1536-well | inhibition of corepressor binding, % at 4.78 µM | 320,000 compounds, 0.12% hits | AID 2300;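 active = percent inhibition above the cutoff of mean plus 3 SD of all tested compounds, set per screening campaign, cut at about 20% in these data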;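 note: 0% = DMSO wells and 100% = biotin wells as full block of FRET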
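Assay system: NR2E3–RetCOR corepressor complex. Quantity: 1.35 nM GST-NR2E3. Buffer or medium: pH 7.5 Tris-based buffer. Reagent: biotinylated RetCOR corepressor at 7 nM final. Schedule: 5 h at 4 °C. Detection: TR-FRET, emission read at 617 and 671 nm. Replicates: one well per compound, singlicate testing.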
VLA-4 allo CP = human VLA-4 allosteric modulation in cherry picked compounds | shares compounds with VLA-4 inh | U937 cells, HUTS-21 LIBS mAb binding, flow cytometry; LDV ligand present at threefold Kd | inhibition, % at 6.7 µM | 1,300 compounds, 2% hits; in the data active = inhibition above about 40%;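 note: 0% = ligand without compound and 100% = no ligand background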
An asterisk follows results filed as active; x = not tested or not shown.

SMILES | PG9 binder | VLA-4 inh | NR2E3 ag-1 | NR1D1 modulator | NR2E3 ag-2 | VLA-4 allo CP
CN(CC(=O)Nc1ccccc1C(F)(F)F)C(=O)Cn1c(=O)oc2ccccc21 | -1 | 6 | 4 | -5 | 3 | 1
CCOC(=O)c1c(C)nc(C)c(C(=O)OCC)c1-c1ccc(OC)cc1 | -1 | 0 | -16 | 1 | 0 | x
Cc1nc2cc(C(=O)N3CCN(C(=O)C(Cl)Cl)CC3)ccc2n1C1CCCC1 | x | x | x | 3 | x | x
COc1ccccc1/C=N/NC(=O)CCn1cnc2ccccc21 | -1 | 58* | -10 | -4 | 5 | -1
COC(=O)[C@]12C[C@H](CC(=O)NCc3cccs3)C(=O)N(Cc3ccco3)C1=C[C@H](C(C)(C)C)O[C@@H]2C | x | x | x | 5 | x | x
COc1ccc(N(CC(=O)Nc2cc(Cl)ccc2OC)S(=O)(=O)c2c(C)[nH]c(=O)[nH]c2=O)cc1 | -1 | 0 | 12 | 8 | 2 | -5
Cc1ccc(C(C(=O)NCCc2ccccc2)N(C(=O)c2csnn2)C2CC2)o1 (centres undefined) | 1 | 54* | 9 | -7 | 2 | 6
Cc1cccc(Cn2cc(CN3CC(N(C)CCCOC(=O)c4cc5ccccc5o4)CS3(=O)=O)nn2)c1 (centres undefined) | x | x | x | -9 | x | x
Cc1sc2nc(C(C)(C)C)oc(=O)c2c1C | x | 3 | 6 | -2 | 2 | x
CC(=O)/C(C#N)=C1\NC(=O)C(Cc2ccc(C)c(Cl)c2)S1 (centres undefined) | 0 | -3 | -26 | 5 | -4 | x
Cc1nn(CC(=O)Nc2ccc(C(=O)N(C)C)cc2)c(=O)c2ccccc12 | 0 | 51* | -7 | -1 | 1 | -1
Cn1c(SCCc2ccccc2)nnc1-c1ccco1 | x | x | x | -1 | x | x
O=C1C2C3C=CC(CO)(O3)C2C(=O)N1c1ccccc1-c1ccccc1 (centres undefined) | x | 50* | -10 | x | 2 | 4
CCOc1cc(N2CCC(O)CC2)ccc1Nc1ncc2c(n1)N(C)c1ccccc1C(=O)N2C | -6 | x | x | 7 | x | x
Cc1ccccc1NC(=O)Cn1c(=O)oc2ccccc21 | -1 | 16 | 11 | 0 | 2 | x
O=C(Nc1nnc(-c2cccnc2)s1)c1cnc2ccccc2c1 | x | x | x | -8 | x | x
CCCCOCCCNC(=O)C[C@@H]1C(=O)N(CCc2ccc(Cl)cc2)C2=CCCCC[C@]21C(=O)OC | x | x | x | 6 | x | x
Cc1ccc2c(cnn2C(=O)CCCC(=O)NCc2ccc(Cl)cc2)c1 | 0 | 22 | -102 | 3 | 4 | x
COc1ccc(-n2c(SCC(=O)Nc3ccc(S(=O)(=O)Nc4nccs4)cc3)nnc2-c2ccccc2)cc1 | x | x | x | -7 | x | x
COc1ccc(S(=O)(=O)NCc2ccccc2Cl)cc1OC | -1 | 93* | -21 | -5 | 3 | 0
O=C(CN1C(=O)c2ccccc2S1(=O)=O)NC1CC2CCC1C2 (centres undefined) | -1 | 51* | -16 | 2 | 2 | 5
CCOC(=O)CSc1nnc(CNc2ccc(Cl)cc2)n1Cc1ccccc1 | 2 | 1 | 18 | -1 | -3 | x
COCCCNC(=O)C[C@H]1C[C@@]2(C(=O)OC)C(=C[C@H](C(C)C)O[C@@H]2C2CC2)N(CCc2ccc(OC)c(OC)c2)C1=O | x | x | x | -6 | x | x
COc1cc2c(cc1NC(=O)CCCN1C(=O)CCC1=O)oc1ccccc12 | 1 | 12 | -45 | -6 | 0 | x
CCN(CC)C(=O)Cn1cc(S(=O)(=O)CC(=O)N2CCOCC2)c2ccccc21 | 0 | 2 | 10 | 4 | 1 | x
SMILES | PG9 binder | VLA-4 inh | NR2E3 ag-1 | NR1D1 modulator | NR2E3 ag-2 | VLA-4 allo CP
COc1cccc(OC)c1NC(=O)OCCN1CCCC12CCC(c1ccccc1)CC2 (centres undefined) | x | x | x | -8 | x | x
CC(=O)N1C[C@@H](CN2C(=O)CCC2=O)[C@@H]2C[C@H]1c1ccccc1N2C | -2 | x | x | 2 | x | x
COC[C@H]1CCCN1c1cccc2c1S(=O)(=O)N(C1CC1)CCCO2 | x | x | x | 6 | x | x
CC(C)c1cc(C(C)C)c(S(=O)(=O)N2CCC(c3cn4ccccc4n3)CC2)c(C(C)C)c1 | x | x | x | 8 | x | x
O=C1Cc2cc(S(=O)(=O)NCc3ccc(F)cc3)ccc2N1 | -1 | -2 | 27 | -4 | x | 0
CN(C(=O)c1sc2nc(N3CCOCC3)c3c(c2c1N)CCCC3)c1ccccc1 | 2 | 2 | -2 | 0 | 7 | x
CCc1cccc(C)c1NC(=O)c1ccc2nc(N3CCOCC3)sc2c1 | 1 | 50* | -1 | 2 | 5 | 4
N=c1n(CCO)c2ccccc2n1CCOc1ccc(Cl)cc1Cl | -2 | 54* | -19 | 3 | 2 | 24
N#CC1=C(N)Oc2cc(N)ccc2C1c1cccc(Br)c1 (centres undefined) | 1 | 0 | -8 | -4 | x | x
Cc1ccc(-c2cnc(C3CC3)o2)cc1S(=O)(=O)Nc1ccccc1 | x | 5 | -2 | x | -1 | x
Cc1ccc(S(=O)(=O)N2O[C@@H](c3ccccc3)C[C@H]2CON2C(C)(C)CCCC2(C)C)cc1 | x | x | x | 0 | x | x
Cc1cc(=O)oc2cc(OC(C)C(=O)NCCCN3CCCC3=O)c(Cl)cc12 (centres undefined) | 0 | 52* | -10 | -5 | -2 | -3
N#CC(C#N)=C1C=CC=CN1/C(=C\c1ccco1)C(=O)c1ccc(-c2ccccc2)cc1 | -2 | 50* | 12 | 7 | 4 | 12
COc1ccc(CNC(=O)Cn2c(=O)oc3ccccc32)cc1OC | 1 | 97* | -1 | 1 | 2 | -11
COc1ccc(C)cc1NC(=O)Nc1ccccc1 | 1 | 50* | 9 | -3 | 1 | -4
COc1ccc(N(CC(=O)Nc2ccc(F)c(F)c2)S(=O)(=O)c2c(C)n[nH]c2C)cc1 | -1 | 4 | -40 | 5 | 5 | 0
COc1ccc(/C=C/C(=O)Nc2ccccc2C(=O)NCC(c2ccc(OC)cc2)N(C)C)cc1 (centres undefined) | -2 | 54* | -63 | 2 | 3 | 1
Cc1ccccc1OCCCc1c(C)n[nH]c1C | -4 | 25 | 0 | -1 | 0 | x
CCOc1ccc2[nH]c(C(=O)N/N=C/c3ccc(OC)cc3)cc2c1 | 0 | 56* | -1 | -1 | x | 34
O=S1(=O)c2ccc(N3CCCC3)cc2Oc2ccccc2CN1Cc1cn(Cc2ccccc2C(F)(F)F)nn1 | x | x | x | -1 | x | x
COc1ccc(N(CC(=O)Nc2cccc(OC)c2)S(=O)(=O)c2c(C)nn(C)c2C)cc1 | 1 | 0 | 2 | 0 | -1 | 6
Cc1cc(C)n(-c2nc(Nc3ccccc3C)nc(-n3nc(C)cc3C)n2)n1 | 2 | -2 | x | 0 | 0 | x
C[C@@H](NC(=O)[C@@H]1Cc2ccccc2CN1)C(=O)NC1CCCCC1 | -3 | 51* | -9 | 6 | -4 | -1
